Eleven compounds from ChEMBL document CHEMBL1154713, “Molecular iodine promoted synthesis of new pyrazolo[3,4-d]pyrimidine derivatives as potential antibacterial agents” (2010) can be followed below.

Type in all cases: functional
In assay [1] the test system is Bacillus subtilis. The assay is described as follows: Antibacterial activity against Bacillus subtilis PTCC 1365 at 500 ug/ml after 24 hrs by disk diffusion sensitivity assay. The note with it: PTCC 1365, 24 h, read-out: IZ. The method in brief:
(§1)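 Disc diffusion on Mueller–Hinton agar poured 5 mm deep, swabbed with 1.2 × 10⁸ CFU/mL bacterial suspension (0.5 McFarland). Compounds dissolved in DMF, diluted with ethanol to 100–600 µg/mL solutions, loaded onto 6.25 mm filter-paper discs. Discs placed in triplicate, incubated 24 h at 37 °C. Average inhibition zone reported, maximum across concentrations shown. Streptomycin used as standard.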
In general terms: Agar diffusion results depend on both activity and mobility in agar.

Assay [2] can be described thus: Antibacterial activity against Escherichia coli HB101 BA 7601C at 500 ug/ml after 24 hrs by disk diffusion sensitivity assay. The note with it: read-out: IZ. The procedure, abridged:
as §1

The subject of assay [3] is Pseudomonas aeruginosa. The assay is described as follows: Antibacterial activity against Pseudomonas aeruginosa PTCC 1431 at 500 ug/ml after 24 hrs by disk diffusion sensitivity assay. As to conditions: PTCC 1431, 24 h, read-out: IZ. The method in brief:
as §1

The test system of assay [4] is Staphylococcus aureus. The assay is described as follows: Antibacterial activity against Staphylococcus aureus PTCC 1074 at 500 ug/ml after 24 hrs by disk diffusion sensitivity assay. The note with it: PTCC 1074, 24 h, read-out: IZ. The procedure, abridged:
as §1

Assay [5] can be described thus: Antibacterial activity against Escherichia coli HB101 BA 7601C at 10 ug/ml after 24 hrs by disk diffusion sensitivity assay. The note with it: read-out: IZ.
Assay [6] concerns Pseudomonas aeruginosa. Nature of the assay: Antibacterial activity against Pseudomonas aeruginosa PTCC 1431 at 10 ug/ml after 24 hrs by disk diffusion sensitivity assay. As to conditions: PTCC 1431, 24 h, read-out: IZ.
In assay [7] the test system is Staphylococcus aureus. Nature of the assay: Antibacterial activity against Staphylococcus aureus PTCC 1074 at 10 ug/ml after 24 hrs by disk diffusion sensitivity assay. As to conditions: PTCC 1074, 24 h, read-out: IZ.
Assay [8] concerns Bacillus subtilis. Nature of the assay: Antibacterial activity against Bacillus subtilis PTCC 1365 at 10 ug/ml after 24 hrs by disk diffusion sensitivity assay. The note with it: PTCC 1365, 24 h, read-out: IZ.
Assay [9] deals with Bacillus subtilis. The assay is described as follows: Antibacterial activity against Bacillus subtilis PTCC 1365 at 100 ug/ml after 24 hrs by disk diffusion sensitivity assay. As to conditions: PTCC 1365, 24 h, read-out: IZ. The method in brief: as §1
Assay [10] in a line: Antibacterial activity against Escherichia coli HB101 BA 7601C at 100 ug/ml after 24 hrs by disk diffusion sensitivity assay. As to conditions: read-out: IZ. The method in brief:
as §1

Assay [11] deals with Pseudomonas aeruginosa. Nature of the assay: Antibacterial activity against Pseudomonas aeruginosa PTCC 1431 at 100 ug/ml after 24 hrs by disk diffusion sensitivity assay. The note with it: PTCC 1431, 24 h, read-out: IZ. The method in brief: as §1
Assay [12] relates to Staphylococcus aureus. The assay is described as follows: Antibacterial activity against Staphylococcus aureus PTCC 1074 at 100 ug/ml after 24 hrs by disk diffusion sensitivity assay. As to conditions: PTCC 1074, 24 h, read-out: IZ. The method in brief: as §1
Assay [13] has as its system Bacillus subtilis. The assay is described as follows: Antibacterial activity against Bacillus subtilis PTCC 1365 at 200 ug/ml after 24 hrs by disk diffusion sensitivity assay. The note with it: PTCC 1365, 24 h, read-out: IZ. The procedure, abridged:
as §1

Assay [14] is described as follows: Antibacterial activity against Escherichia coli HB101 BA 7601C at 200 ug/ml after 24 hrs by disk diffusion sensitivity assay. The note with it: read-out: IZ. The method in brief: as §1
Assay [15] has as its system Pseudomonas aeruginosa. The assay is described as follows: Antibacterial activity against Pseudomonas aeruginosa PTCC 1431 at 200 ug/ml after 24 hrs by disk diffusion sensitivity assay. As to conditions: PTCC 1431, 24 h, read-out: IZ. The procedure, abridged: as §1
Assay [16] deals with Staphylococcus aureus. The assay is described as follows: Antibacterial activity against Staphylococcus aureus PTCC 1074 at 200 ug/ml after 24 hrs by disk diffusion sensitivity assay. As to conditions: PTCC 1074, 24 h, read-out: IZ. The procedure, abridged:
as §1

Assay [17] concerns Bacillus subtilis. The assay is described as follows: Antibacterial activity against Bacillus subtilis PTCC 1365 at 300 ug/ml after 24 hrs by disk diffusion sensitivity assay. As to conditions: PTCC 1365, 24 h, read-out: IZ. The method in brief: as §1
Assay [18] is described as follows: Antibacterial activity against Escherichia coli HB101 BA 7601C at 300 ug/ml after 24 hrs by disk diffusion sensitivity assay. The note with it: read-out: IZ. The procedure, abridged:
as §1

Assay [19] deals with Pseudomonas aeruginosa. Nature of the assay: Antibacterial activity against Pseudomonas aeruginosa PTCC 1431 at 300 ug/ml after 24 hrs by disk diffusion sensitivity assay. As to conditions: PTCC 1431, 24 h, read-out: IZ. The method in brief:
as §1

Assay [20] has as its system Staphylococcus aureus. Nature of the assay: Antibacterial activity against Staphylococcus aureus PTCC 1074 at 300 ug/ml after 24 hrs by disk diffusion sensitivity assay. As to conditions: PTCC 1074, 24 h, read-out: IZ. The method in brief:
as §1

The nature of assay [21]: Antibacterial activity against Escherichia coli HB101 BA 7601C at 400 ug/ml after 24 hrs by disk diffusion sensitivity assay. As to conditions: read-out: IZ. The method in brief: as §1
For assay [22], the system named is Pseudomonas aeruginosa. Nature of the assay: Antibacterial activity against Pseudomonas aeruginosa PTCC 1431 at 400 ug/ml after 24 hrs by disk diffusion sensitivity assay. The note with it: PTCC 1431, 24 h, read-out: IZ. The method in brief: as §1
The test system of assay [23] is Staphylococcus aureus. Nature of the assay: Antibacterial activity against Staphylococcus aureus PTCC 1074 at 400 ug/ml after 24 hrs by disk diffusion sensitivity assay. As to conditions: PTCC 1074, 24 h, read-out: IZ. The method in brief:
as §1

Assay [24] has as its system Bacillus subtilis. The assay is described as follows: Antibacterial activity against Bacillus subtilis PTCC 1365 at 400 ug/ml after 24 hrs by disk diffusion sensitivity assay. As to conditions: PTCC 1365, 24 h, read-out: IZ. The procedure, abridged: as §1

Take `O=c1[nH]c(-c2cccc(O)c2)nc2c1cnn2-c1ccc([N+](=O)[O-])cc1[N+](=O)[O-]`: the zone of inhibition at 500 µg/mL was 12 mm in assay [1], 12 mm in assay [2], 9.5 mm in assay [3] and 16 mm in assay [4].
`CN[C@@H]1[C@H](O[C@H]2[C@H](O[C@H]3[C@H](O)[C@@H](O)[C@H](N=C(N)N)[C@@H](O)[C@@H]3N=C(N)N)O[C@@H](C)[C@]2(O)C=O)O[C@@H](CO)[C@H](O)[C@H]1O` [STREPTOMYCIN]: the zone of inhibition at 10 µg/mL in assay [5] turned out to be 17 mm; in [6], 10 mm; in [7] it was 15 mm; in assay [8] it was 10 mm.
For `O=c1[nH]c(-c2ccc(Br)cc2)nc2c1cnn2-c1ccc([N+](=O)[O-])cc1[N+](=O)[O-]`, the zone of inhibition at 100 µg/mL in assay [9] was 9 mm; in [10] it was 17 mm; in assay [11], 10 mm; in assay [12] it was 9 mm.
Take `COc1cccc(-c2nc3c(cnn3-c3ccc([N+](=O)[O-])cc3[N+](=O)[O-])c(=O)[nH]2)c1`: the zone of inhibition at 100 µg/mL was determined as 8 mm in assay [9], 11.5 mm in [10], 12.5 mm in assay [11] and 9 mm in assay [12].
Turning to `Cc1ccc(-c2nc3c(cnn3-c3ccc([N+](=O)[O-])cc3[N+](=O)[O-])c(=O)[nH]2)cc1`, the zone of inhibition at 200 µg/mL is 9 mm in [13], 9 mm in [14], 7.5 mm in [15] and 13 mm in [16].
`O=c1[nH]c(-c2ccc([N+](=O)[O-])cc2)nc2c1cnn2-c1ccc([N+](=O)[O-])cc1[N+](=O)[O-]`: the zone of inhibition at 300 µg/mL in [17] is 9 mm; in assay [18], 9 mm; in [19] it was 13.5 mm; in [20], 8.5 mm.
As to `O=c1[nH]c(-c2cccc([N+](=O)[O-])c2)nc2c1cnn2-c1ccc([N+](=O)[O-])cc1[N+](=O)[O-]`, the zone of inhibition at 400 µg/mL came to 8 mm in [21], 9 mm in assay [22], 15 mm in [23] and 11 mm in assay [24].
Take `O=c1[nH]c(-c2ccccc2)nc2c1cnn2-c1ccc([N+](=O)[O-])cc1[N+](=O)[O-]`: the zone of inhibition at 400 µg/mL came to 15 mm in assay [21], 9.5 mm in assay [22], 9 mm in [23] and 10 mm in [24].
As for `COc1ccc(-c2nc3c(cnn3-c3ccc([N+](=O)[O-])cc3[N+](=O)[O-])c(=O)[nH]2)cc1`, the zone of inhibition at 100 µg/mL came to 10 mm in assay [9], 9.5 mm in assay [10], 12.5 mm in assay [11] and 10 mm in [12].
For the compound `O=c1[nH]c(-c2ccc(Cl)cc2)nc2c1cnn2-c1ccc([N+](=O)[O-])cc1[N+](=O)[O-]`, the zone of inhibition at 400 µg/mL was found to be 10.5 mm in assay [21], 8 mm in assay [22], 8.5 mm in [23] and 15 mm in [24].
As for `O=c1[nH]c(-c2ccccc2O)nc2c1cnn2-c1ccc([N+](=O)[O-])cc1[N+](=O)[O-]`, the zone of inhibition at 500 µg/mL in [1] came out at 9 mm; in assay [2] it was 7 mm; in assay [3] it was 16 mm; in assay [4], 9 mm.
